Screening results (PubChem BioAssay)
Yeast superoxide – lowers age-related superoxide in aged yeast cells | superoxide response (% of plate mean), % at 10 µM | S. cerevisiae aged cells, superoxide DHE fluorescence; stronger effect = lower value | hit rate 0.18% among 330,000;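 active = superoxide response under a set limit, about three screen SD below normal, cut at about 65% in these data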;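 note: yeast aged for seven days with compound at 30 °C before DHE staining; 100% = average MFI of all compound-treated wells on the plate with controls excluded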
TRPC6 activator – activators of mouse TRPC6 channel | Q61143 | HEK293-TRPC6 membrane potential dye fluorescence; stronger effect = higher value | B-score at 10 µM | hit rate 0.13% among 310,000 | AID 2550;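 active = B-score of the integrated fluorescence ratio above library mean plus 3 SD, and starting fluorescence ratio within library mean plus 5 SD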;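 note: higher score means more depolarization so channel activation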
Target sequence (Q61143 whole entry, looked up): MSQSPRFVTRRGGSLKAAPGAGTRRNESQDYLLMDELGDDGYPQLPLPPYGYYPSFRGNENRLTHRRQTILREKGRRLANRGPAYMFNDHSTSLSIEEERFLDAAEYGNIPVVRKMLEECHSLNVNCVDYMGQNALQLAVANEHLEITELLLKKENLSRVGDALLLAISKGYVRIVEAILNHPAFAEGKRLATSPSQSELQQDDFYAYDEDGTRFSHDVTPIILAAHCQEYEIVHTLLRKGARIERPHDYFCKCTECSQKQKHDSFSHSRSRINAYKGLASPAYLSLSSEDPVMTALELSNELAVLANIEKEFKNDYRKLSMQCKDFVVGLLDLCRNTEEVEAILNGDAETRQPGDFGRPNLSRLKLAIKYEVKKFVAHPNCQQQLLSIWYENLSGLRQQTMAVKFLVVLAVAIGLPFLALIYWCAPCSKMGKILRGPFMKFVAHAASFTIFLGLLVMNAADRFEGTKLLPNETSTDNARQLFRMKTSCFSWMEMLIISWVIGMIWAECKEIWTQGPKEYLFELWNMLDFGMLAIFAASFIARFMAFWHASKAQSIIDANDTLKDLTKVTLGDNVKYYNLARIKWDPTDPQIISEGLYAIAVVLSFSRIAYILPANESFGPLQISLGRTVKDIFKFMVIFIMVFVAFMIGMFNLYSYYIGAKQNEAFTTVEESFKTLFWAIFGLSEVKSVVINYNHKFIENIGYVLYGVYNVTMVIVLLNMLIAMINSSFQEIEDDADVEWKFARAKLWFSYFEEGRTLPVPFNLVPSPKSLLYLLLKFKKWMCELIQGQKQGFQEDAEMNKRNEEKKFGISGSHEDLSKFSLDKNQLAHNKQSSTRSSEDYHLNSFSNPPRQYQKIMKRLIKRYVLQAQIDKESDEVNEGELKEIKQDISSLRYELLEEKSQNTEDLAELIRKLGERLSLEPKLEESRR
TRPC6 inhibitor – inhibitors of mouse TRPC6 channel; B-score at 10 µM; Q61143; hit rate 1.1% among 310,000; HEK293-TRPC6, membrane potential dye, ACh-evoked depolarization; stronger effect = lower value; AID 2553;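 active = B-score under library mean minus 3 SD, initial fluorescence not abnormally high, positive integrated signal ratio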;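 note: B-score derived from integrated fluorescence ratio over the kinetic read; more negative B-score means stronger inhibition of depolarization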
TRPC4 PAM – TRPC4 (mouse) allosteric potentiation; Q9QUQ5; HEK293 TRPC4beta/mu-opioid, DAMGO EC20, Fluo-4 Ca2+ flux; stronger effect = higher value; B-score at 10 µM; hit rate 0.42% among 310,000; AID 2227;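 active = B-score of calcium response area above 5 SD of library B-scores, with initial fluorescence ratio within 5 SD of library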;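 note: B-score of integrated fluorescence ratio over time as area under calcium response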
TRPC4 inh – blocks the mouse TRPC4 cation channel | Q9QUQ5 | HEK293 TRPC4beta/mu-opioid, DAMGO-evoked Fluo4 calcium flux; stronger effect = lower value | B-score at 10 µM | hit rate 0.39% among 300,000 | AID 2247;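 active = B-score over 3 SD under the library average, no early fluorescence shift, positive overall ratio signal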
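System: stable TRPC4beta/mu-opioid receptor HEK293 cells; Dosing: single-point compound dosing; Measured by: Fluo4 Ca2+ flux fluorescence; Read-out basis: per-well B score of integrated baseline-normalized Fluo4 ratio.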
TRPC4 act – activators of mouse TRPC4 channel; Q9QUQ5; HEK293 TRPC4beta/mu-opioid, Fluo4 calcium fluorescence; stronger effect = higher value; B-score at 10 µM; hit rate 0.49% among 310,000; AID 2237;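 active = B-score above 5 SD of library B-scores, and initial fluorescence ratio not above library mean plus 5 SD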;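 note: positive B-score marks a calcium rise read as TRPC4 activation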
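Technique: kinetic Fluo4 calcium fluorescence; Test system: TRPC4beta and mu-opioid receptor HEK293 stable cells; Measure: B-scored integrated calcium fluorescence ratio; Benchmarks: low control buffer alone, high control maximal DAMGO; Schedule: 45 min room-temperature Fluo4 loading, 110 s read.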
TRPC4 sel inh 2 – second check of whether TRPC6 inhibitors also affect mouse TRPC4. shares compounds with TRPC6 inhibitor. HEK293 TRPC4/MOR, membrane potential dye fluorescence; channel activated by saturating DAMGO dose. inhibition, % at 10 µM. hit rate 42% among 920;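 active = compounds whose fluorescence signal differed from control wells by over 3 SD, either direction, in both duplicate plates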
TRPC4 spec – selectivity of TRPC6 inhibitors: effect on mouse TRPC4. AID 2777. activity change, negative = inhibition, % at 10 µM. hit rate 61% among 920. HEK293 TRPC4/mu-opioid, membrane potential fluorescence. shares compounds with TRPC6 inhibitor;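 active = rise or fall in signal beyond 3 SD of buffer-only wells in both replicate plates, either sign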;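 note: integrated kinetic ratio of fluorescence range over baseline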
HEK293 MPD ctr 2-1 – second counter-screen for TRPC6 inhibitors: parental HEK293 cells. AID 2779. hit rate 31% among 920. shares compounds with TRPC6 inhibitor. parental HEK293 membrane potential dye fluorescence; maximal acetylcholine challenge after compound addition. signal change vs control, % at 10 µM;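 active = membrane potential signal moving either way by over 3 SD of the maximum-effect control, in both duplicate plates, meaning non-specific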
HEK293 MPD ctr-1 – counter-screen for TRPC6 inhibitors: effect in parental HEK293 cells. membrane potential signal change, % at 10 µM. parental HEK293 membrane potential dye fluorescence. hit rate 60% among 920. shares compounds with TRPC6 inhibitor;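 active = membrane potential signal shifting up or down by more than 3 SD of buffer-only wells, on both duplicate plates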
HEK293 MPD ctr-2 – counter-screen for TRPC6 modulators: effect in parental HEK293 cells; shares compounds with TRPC6 inhibitor; membrane potential dye fluorescence; membrane potential signal change, % at 10 µM; hit rate 51% among 2,400;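 active = membrane potential signal moves up or down beyond 5 SD from buffer-only wells, on both duplicate plates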
HEK293 MPD ctr 2-2 – parental HEK293 nonspecific activity of TRPC6 modulators, second screen; shares compounds with TRPC6 inhibitor; AID 488926; hit rate 14% among 2,400; inhibition, % at 10 µM; membrane potential dye fluorescence; after compound, maximal acetylcholine stimulation;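 active = membrane potential signal drops by more than 5 SD from the mean control signal, in both duplicate plates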;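 note: plate controls were acetylcholine ECmax control wells for no effect and buffer only wells for full effect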
TRPC4 ctr mod – mouse TRPC4 off-target activity of TRPC6 modulators. percent change from control (negative = decrease, positive = increase), % at 10 µM. shares compounds with TRPC6 inhibitor. HEK293 TRPC4/mu-opioid, membrane potential fluorescence. AID 488927. hit rate 69% among 2,400;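 active = membrane potential signal moved up or down beyond 5 SD of buffer control wells, in both duplicate plates, actives on both sides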;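 note: plate controls were assay buffer wells for no effect and DAMGO maximal-effect wells for full effect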
TRPC4/MOR inh 2 – mouse TRPC4 off-target activity of TRPC6 modulators, second screen; hit rate 55% among 2,400; shares compounds with TRPC6 inhibitor; HEK293 TRPC4/mu-opioid, membrane potential dye fluorescence; stimulated with maximal-effect DAMGO; inhibition, % at 10 µM;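 active = drop in membrane potential signal beyond 5 SD of the control wells in both duplicate plates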;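 note: TRPC4 counter screen for TRPC6 hits run under conditions tuned for TRPC6 not TRPC4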
TRPC6 block conf – mouse TRPC6 inhibitor confirmation | shares compounds with TRPC6 inhibitor | HEK293-TRPC6, membrane potential dye, ACh-evoked depolarization | inhibition, % at 10 µM | hit rate 43% among 3,300 | AID 488960;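 active = fluorescence ratio falls more than 5 SD below the full-stimulation control mean, in both duplicate runs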;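 note: integrated fluorescence ratio of peak minus minimum over baseline after agonist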
TRPC6 act conf – confirmation of mouse TRPC6 activators. shares compounds with TRPC6 inhibitor. hit rate 11% among 2,800. activation, % at 10 µM. HEK293-TRPC6 membrane potential dye fluorescence, FDSS;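 active = ratio signal rise beyond 5 SD above unstimulated control wells' mean, seen in both duplicate runs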;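 note: plate controls were buffer EC0 wells for no effect and acetylcholine ECmax response for full effect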
* hit, by the source's call; i = inactive; · = no result given; + = active, no number; ! = not confirmed by another sample. An excerpt weighted towards active compounds, which were near 2.3% of everything screened.

SMILES	Yeast superoxide	TRPC6 activator	TRPC6 inhibitor	TRPC4 PAM	TRPC4 inh	TRPC4 act	HEK293 MPD ctr-2	HEK293 MPD ctr 2-2	TRPC4 ctr mod	TRPC4/MOR inh 2	TRPC6 block conf	TRPC6 act conf	others
CC1CCCN(C(=O)c2ccc(-c3ccccc3Cl)o2)C1 (stereo not given)	101.4	i	-5.09*	i	i	i	i	i	15.0%*	i	i	·
Cn1c(=O)c2c(nc(SCCN3CCCCC3)n2Cc2ccccc2)n(C)c1=O	96.8	i	-9.18*	33*	i	i	·	·	·	·	i	i	TRPC4 sel inh 2=42.0%*;TRPC4 spec=22.4%*;HEK293 MPD ctr 2-1=i;HEK293 MPD ctr-1=-392.0%*
COc1ccc(N2CCN(C(=O)c3cc4c(=O)n(Cc5ccccc5)ccc4nc3C)CC2)cc1	87.8	i	i	i	i	i	·	·	·	·	·	·
C[n+]1c2n(c3ccccc31)N=C(c1ccccc1)CS2	90.0	i	-5.16*!	i	i	i	-159.0%*	i	-26.0%*	49.5%*	i	i
O=C(c1cccc(S(=O)(=O)Nc2ccc(Br)cc2)c1)N1CCCC1	106.1	i	i	i	i	i	·	·	·	·	·	·
Cc1ccc(-n2c(-c3ccc(Cl)cc3)c[n+]3c2CCC3)cc1	93.0	i	-5.23*	i	i	i	i	i	i	46.0%*	i	i
COc1cccc(NC(=O)c2cc(-c3ccc(OC)cc3OC)nc3ccccc23)c1	120.8	i	-5.12*	i	i	i	+	73.0%*	-94.0%*	66.5%*	53.5%*	i
NC(=O)CC(NC(=O)Cc1cccc2ccccc12)c1ccc(NCCOc2ccccc2)c([N+](=O)[O-])c1 (stereo not given)	114.2	i	i	i	i	i	·	·	·	·	·	·
CC(CCN1C(Nc2ccccc2)=NC[C@@H]1Cc1ccccc1)c1ccccc1 (stereo not given in full)	113.3	i	i	i	i	i	·	·	·	·	·	·
CC1=C[C@@H](C)[C@@H](c2ccc(C(F)(F)F)cc2)OC1=O	97.7	i	i	i	i	i	·	·	·	·	·	·
CCN1CCN(C(CNS(=O)(=O)c2ccc(Cl)cc2)c2ccccc2)CC1 (stereo not given)	89.5	i	i	i	i	i	·	·	·	·	·	·
CCC(C)(C(=O)NC1CCCC1)N(Cc1cccs1)C(C)=O (stereo not given)	95.4	i	i	i	i	i	·	·	·	·	·	·
O=C(O)c1ccc(Nc2c3ccccc3nc3ccccc23)cc1	93.2	i	i	i	i	i	·	·	·	·	·	·
CN(C)C(CNc1ccc(S(C)(=O)=O)cc1[N+](=O)[O-])Cc1ccccc1 (stereo not given)	92.1	i	-5.09*	i	i	i	i	i	i	31.5%*	i	i
CN(c1ccc(C(=O)Nc2ccc(F)cc2F)cc1)S(=O)(=O)c1ccccc1	103.2	i	i	i	i	i	·	·	·	·	·	·
N=c1c(C(=O)NCc2ccc(F)cc2)cc2c(=O)n3ccccc3nc2n1CC1CCCO1 (stereo not given)	104.5	i	-6.7*	i	i	i	i	i	-37.5%*	53.5%*	59.0%*	i
CCn1c(SCC(=O)Nc2ccc(C)cc2)nc2sc3c(c2c1=O)CCN(C)C3	103.2	i	i	i	i	i	·	·	·	·	·	·
Cc1onc(-c2ccccc2Cl)c1C(=O)Nc1nnc(Cc2ccc(Cl)cc2)s1	99.0	i	-6.62*	i	i	i	·	·	·	·	i	i	TRPC4 sel inh 2=i;TRPC4 spec=i;HEK293 MPD ctr 2-1=i;HEK293 MPD ctr-1=i
COc1ccc(C(=O)c2c3ccc(C(F)(F)F)cc3[n+]([O-])n2CCCN)cc1	83.9	i	-5.69*	i	i	i	i	i	-9.5%*	47.0%*	48.0%*	i
COc1cnc(-c2ccccn2)nc1Oc1cccc(Cl)c1	97.3	i	-5.45*	i	i	i	i	i	i	i	i	i
Cc1nc2c(C)cccc2c2c1CCN2c1ccccc1F	106.3	i	-5.82*	i	i	i	-143.0%*	i	-20.0%*	58.0%*	49.5%*	i
COc1cc(/C=C2/CC/C(=C/c3ccc(O)c(OC)c3)C2=O)ccc1O	104.3	13.7*	i	i	i	43*	451.0%*	149.0%*	100.5%*	i	i	97.0%*
Cc1cc(C)nc(NS(=O)(=O)c2ccc(NC(=O)CSc3nc(-c4ccccc4)c(C#N)c(=O)[nH]3)cc2)n1	99.3	12.8*	i	i	i	i	i	i	10.5%*	i	i	81.0%*
COCCCn1c(=N)c(C(=O)NCC2CCCO2)cc2c(=O)n3cccc(C)c3nc21 (stereo not given)	92.3	i	-6.38*	i	i	i	146.0%*	79.5%*	20.5%*	27.5%*	40.5%*	i
NC(=O)C1CCN(C(=O)c2cnn(-c3ccccc3)c2NC(=O)c2cccc(F)c2)CC1	95.2	i	i	i	i	i	·	·	·	·	·	·
Cc1ccc2nc(-c3ccccn3)cc(C(=O)Nc3ccc(S(=O)(=O)N4CCOCC4)cc3)c2c1	103.8	i	i	i	i	i	·	·	·	·	·	·
Cc1c(OCC(=O)NCCN2CCOCC2)ccc2c3c(c(=O)oc12)CCC3	98.8	i	-5.15*	i	i	i	i	i	-14.0%*	i	i	i
